According to ChEMBL document CHEMBL4819118, “Rational modification, synthesis and biological evaluation of N-substituted phthalazinone derivatives designed to target interleukine-15 protein” (Bioorg Med Chem, 2021):

Tests used:
Interleukin-2 = Interleukin-2 (Homo sapiens, UniProt P60568); test: Inhibition of IL2-induced STAT5 phosphorylation in human NK92 cells incubated for 30 mins followed by IL-2 stimulation and measured after 1 hr by alphascreen assay
Interleukin-15 [1] = biological target: T1, Interleukin-15 (Homo sapiens, UniProt P40933); test: Inhibition of IL-15-induced STAT5 phosphorylation in human NK92 cells incubated for 30 mins followed by IL-15 stimulation and measured after 1 hr by alphascreen assay
T1 sequence (P40933 whole entry): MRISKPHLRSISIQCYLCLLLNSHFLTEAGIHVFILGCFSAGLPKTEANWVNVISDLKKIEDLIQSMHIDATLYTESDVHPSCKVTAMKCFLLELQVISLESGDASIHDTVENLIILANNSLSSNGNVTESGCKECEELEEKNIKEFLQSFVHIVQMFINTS

Interleukin-15 [2] = biological target: T1, Interleukin-15; test: Binding affinity to recombinant human IL-15 assessed as dissociation constant by SPR analysis
In short: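 IL-15 covalently immobilized on sensor chip; compounds flowed at increasing concentrations and binding monitored by surface plasmon resonance; Kd derived from direct interaction.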

Chain of Interleukin-2 (P60568 whole entry): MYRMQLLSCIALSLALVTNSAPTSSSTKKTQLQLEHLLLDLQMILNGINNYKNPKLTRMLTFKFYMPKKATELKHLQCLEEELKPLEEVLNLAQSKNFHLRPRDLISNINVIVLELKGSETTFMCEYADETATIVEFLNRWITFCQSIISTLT

Row | Compound | IC50 (Interleukin-2) [µM] | IC50 (Interleukin-15 [1]) [µM] | Kd (Interleukin-15 [2]; read-out: Kd) [µM] | Kd (Interleukin-15 [2])
1 | Cn1c(Cc2nn(C)c(=O)c3ccccc23)nnc1SCC(=O)Nc1ccc(Cl)cc1Cl | 7.7 | 4.5 | – | –
2 | Cn1c(Cc2nn(C)c(=O)c3ccccc23)nnc1SCCCCCCCC(=O)Nc1ccc(Cl)cc1Cl | 0.35 | 0.19 | 1.3 | –
3 | Cn1nc(Cc2nnc(SCCCCCCCC(=O)Nc3ccc(Cl)cc3Cl)[nH]2)c2ccccc2c1=O | 0.45 | 0.28 | 2.4 | –
4 | Cn1c(Cc2nn(CCC=O)c(=O)c3ccccc23)nnc1SCCCCCCCC(=O)Nc1ccc(Cl)cc1Cl | 21.9 | 14.9 | 7.8 | –
5 | Cn1c(Cc2nn(CCC=O)c(=O)c3ccccc23)nnc1SCC(=O)Nc1ccc(Cl)cc1Cl | > 30 | 20 | – | –
6 | CN(C)CCCn1nc(Cc2nnc(SCC(=O)Nc3ccc(Cl)cc3Cl)n2C)c2ccccc2c1=O | > 30 | > 30 | – | –
7 | Cn1nc(Cc2nnc(SCC(=O)Nc3ccc(Cl)cc3Cl)n2CCCO)c2ccccc2c1=O | > 30 | > 30 | – | –
8 | Cn1nc(Cc2nnc(SCCCCCCCC(=O)Nc3ccc(Cl)cc3Cl)n2CCC=O)c2ccccc2c1=O | 0.96 | 0.71 | 5.9 | –
9 | Cn1c(Cc2nn(CCCO)c(=O)c3ccccc23)nnc1SCCCCCCCC(=O)Nc1ccc(Cl)cc1Cl | > 30 | > 30 | 3.9 | –
10 | Cn1c(Cc2nn(CCC(=O)O)c(=O)c3ccccc23)nnc1SCC(=O)Nc1ccc(Cl)cc1Cl | > 30 | > 30 | – | –
11 | Cn1nc(Cc2nnc(SCC(=O)Nc3ccc(Cl)cc3Cl)n2CCC(=O)O)c2ccccc2c1=O | > 30 | > 30 | – | –
12 | Cn1c(Cc2nn(C)c(=O)c3ccccc23)nnc1SCCCCCCCC(=O)Nc1ccc(C(=O)c2ccccc2)cc1 | 0.08 | 0.05 | 3.5 | –
13 | Cn1nc(Cc2nnc(SCCCCCCCC(=O)Nc3ccc(Cl)cc3Cl)n2CCCO)c2ccccc2c1=O | > 30 | > 30 | – | –
14 | Cn1c(Cc2n[nH]c(=O)c3ccccc23)nnc1SCCCCCCCC(=O)Nc1ccc(Cl)cc1Cl | > 30 | 20 | – | Not Active
15 | CN(C)CCCn1nc(Cc2nnc(SCCCCCCCC(=O)Nc3ccc(Cl)cc3Cl)n2C)c2ccccc2c1=O | > 30 | > 30 | – | –
16 | Cn1c(Cc2nn(CCCO[Si](C)(C)C(C)(C)C)c(=O)c3ccccc23)nnc1SCCCCCCCC(=O)Nc1ccc(Cl)cc1Cl | > 30 | > 30 | – | –
17 | Cn1nc(Cc2nnc(SCC(=O)Nc3ccc(Cl)cc3Cl)n2CCC=O)c2ccccc2c1=O | 8.6 | 4.2 | – | –
18 | Cn1nc(Cc2nnc(SCCCCCCCC(=O)Nc3ccc(Cl)cc3Cl)n2CCC(=O)O)c2ccccc2c1=O | 14.3 | 9.5 | – | –
19 | CCOC(CCn1c(Cc2nn(C)c(=O)c3ccccc23)nnc1SCC(=O)Nc1ccc(Cl)cc1Cl)OCC | > 30 | > 30 | – | –
20 | Cn1nc(Cc2nnc(SCCCCCCCC(=O)Nc3ccc(Cl)cc3Cl)n2CCCO[Si](C)(C)C(C)(C)C)c2ccccc2c1=O | > 30 | > 30 | – | –
21 | Cn1c(Cc2nn(CCCO)c(=O)c3ccccc23)nnc1SCC(=O)Nc1ccc(Cl)cc1Cl | > 30 | – | – | –
22 | Cn1c(Cc2nn(CCC(=O)O)c(=O)c3ccccc23)nnc1SCCCCCCCC(=O)Nc1ccc(Cl)cc1Cl | – | > 30 | – | –
23 | Cn1c(Cc2nn(CCC3OCCO3)c(=O)c3ccccc23)nnc1SCC(=O)Nc1ccc(Cl)cc1Cl | > 30 | – | – | –
24 | CN(C)CCCn1c(Cc2nn(C)c(=O)c3ccccc23)nnc1SCCCCCCCC(=O)Nc1ccc(Cl)cc1Cl | > 30 | > 30 | – | –
